Experimental data: ChEMBL document CHEMBL1938388, “Design, synthesis and biological evaluation of new naphtalene diimides bearing isothiocyanate functionality” (Eur J Med Chem, 2012)
The source made the active and inactive calls. No cut-off for these calls is given here.

Key:
Jurkat [1] = experiment: Cytotoxicity against human Jurkat T cells assessed as decrease in cell viability after 24 hrs by flow cytometric analysis; type: functional, cell-based
Procedure, shortened: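 Jurkat cultures kept in exponential growth (split every third day to 1 × 10^5 cells/ml) were treated for one cell cycle (24 h) at graded concentrations. Viability was read right after treatment by flow cytometry after 5 min propidium iodide-based stain at room temperature. IC50 was interpolated from the dose-response curve; ≥3 independent experiments, mean ± SEM.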

Jurkat [2] = experiment: Cytotoxicity against human Jurkat T cells assessed as necrotic cells at 0.1 to 16 uM after 72 hrs by flow cytometric analysis; type: functional, cell-based
Procedure, shortened: (§1)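 After 72 h exposure of Jurkat cells, 2 × 10^4 cells were stained with an Annexin V-PE/7-AAD cocktail for 20 min at room temperature in the dark. Necrotic cells were scored by flow cytometry.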

Jurkat [3] = experiment: Cytotoxicity against human Jurkat T cells assessed as necrotic cells at 1 uM after 72 hrs by flow cytometric analysis; type: functional; procedure, shortened: as §1
Jurkat [4] = experiment: Ratio IC50 for sulforaphane to compound for human Jurkat T cells; type: functional
Jurkat [5] = experiment: Induction of apoptosis in human Jurkat T cells assessed as increase in phosphatidylserine level after 24 hrs by flow cytometric analysis; type: functional, cell-based
Jurkat [6] = experiment: Induction of apoptosis in human Jurkat T cells assessed as increase in phosphatidylserine level at 0.25 to 1.5 uM after 24 hrs by flow cytometric analysis; type: functional, cell-based
Jurkat [7] = experiment: Induction of apoptosis in human Jurkat T cells assessed as increase in necrotic cells at 1.5 uM after 24 hrs by 7-AA staining-based flow cytometric analysis; type: functional, cell-based
Jurkat [8] = experiment: Induction of apoptosis in human Jurkat T cells assessed as decrease in membrane potential at 0.5 uM after 24 hrs by JC-1 staining-based flow cytometric analysis; type: functional; parameters: scale not given: the % may be the effect or the level left
Jurkat [9] = experiment: Induction of apoptosis in human Jurkat T cells assessed as decrease in membrane potential at 0.75 uM after 24 hrs by JC-1 staining-based flow cytometric analysis; type: functional; parameters: scale not given: the % may be the effect or the level left
Jurkat [10] = experiment: Induction of apoptosis in human Jurkat T cells assessed as decrease in membrane potential at 2 uM after 24 hrs by JC-1 staining-based flow cytometric analysis; type: functional; parameters: scale not given: the % may be the effect or the level left
Jurkat [11] = experiment: Induction of apoptosis in human Jurkat T cells assessed as decrease in membrane potential after 24 hrs by JC-1 staining-based flow cytometric analysis; type: functional, cell-based
Jurkat [12] = experiment: Growth inhibition in human Jurkat T cells assessed as suppression into cell cycle progression at 1 uM after 24 hrs by flow cytometric analysis; type: functional; conditions: read-out: GI
Procedure, shortened: (§2)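 Jurkat cells were treated 24 h at graded concentrations, and cell growth inhibition was measured by flow cytometry. Mean ± SEM of at least three independent experiments.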

Jurkat [13] = experiment: Growth inhibition in human Jurkat T cells assessed as suppression into cell cycle progression at 1.5 uM after 24 hrs by flow cytometric analysis; type: functional; conditions: read-out: GI; procedure, shortened: as §2
Jurkat [14] = experiment: Growth inhibition in human Jurkat T cells assessed as suppression into cell cycle progression at 3 uM after 24 hrs by flow cytometric analysis; type: functional; conditions: read-out: GI; procedure, shortened: as §2
Jurkat [15] = experiment: Cell cycle arrest in human Jurkat T cells assessed as accumulation at G1 phase at 0.25 to 0.5 uM after 24 hrs by flow cytometric analysis (reference value: 58%); type: functional
Procedure, shortened: (§3)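 Jurkat cells exposed 24 h to a range of concentrations, fixed in ice-cold ethanol, stained with propidium iodide-containing cell cycle reagent for 30 min at room temperature in the dark; G1, S and G2/M fractions from flow cytometry. Mean ± SEM of four independent experiments.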

Jurkat [16] = experiment: Cell cycle arrest in human Jurkat T cells assessed as accumulation at S phase at 0.25 to 0.5 uM after 24 hrs by flow cytometric analysis; type: functional, cell-based; procedure, shortened: as §3
Jurkat [17] = experiment: Cell cycle arrest in human Jurkat T cells assessed as accumulation at G2/M phase at 0.25 to 0.5 uM after 24 hrs by flow cytometric analysis; type: functional, cell-based; procedure, shortened: as §3
Jurkat [18] = experiment: Induction of apoptosis in human Jurkat T cells assessed as decrease in membrane potential at 0.25 to 1 uM after 24 hrs by JC-1 staining-based flow cytometric analysis; type: functional, cell-based
Jurkat [19] = experiment: Induction of apoptosis in human Jurkat T cells assessed as caspase 8 activation after 24 hrs by FAM-LETD-FMK staining-based flow cytometric analysis
Jurkat [20] = experiment: Induction of apoptosis in human Jurkat T cells assessed as caspase 8 activation at 0.25 to 1 uM after 24 hrs by FAM-LETD-FMK staining-based flow cytometric analysis
Jurkat [21] = experiment: Induction of apoptosis in human Jurkat T cells assessed as increase in phosphatidylserine level at 0.5 to 4 uM after 24 hrs by flow cytometric analysis; type: functional, cell-based
Jurkat [22] = experiment: Induction of apoptosis in human Jurkat T cells assessed as increase in necrotic cells at 4 uM after 24 hrs by 7-AA staining-based flow cytometric analysis; type: functional, cell-based
Jurkat [23] = experiment: Induction of apoptosis in human Jurkat T cells assessed as decrease in membrane potential at 1 uM after 24 hrs by JC-1 staining-based flow cytometric analysis; type: functional; parameters: scale not given: the % may be the effect or the level left
Jurkat [24] = experiment: Growth inhibition in human Jurkat T cells assessed as suppression into cell cycle progression at 2 uM after 24 hrs by flow cytometric analysis; type: functional; procedure, shortened: as §2
Jurkat [25] = experiment: Growth inhibition in human Jurkat T cells assessed as suppression into cell cycle progression at 4 uM after 24 hrs by flow cytometric analysis; type: functional; conditions: read-out: GI; procedure, shortened: as §2
Jurkat [26] = experiment: Growth inhibition in human Jurkat T cells assessed as suppression into cell cycle progression at 8 uM after 24 hrs by flow cytometric analysis; type: functional; conditions: read-out: GI; procedure, shortened: as §2
Jurkat [27] = experiment: Cell cycle arrest in human Jurkat T cells assessed as accumulation at G1 phase at 0.5 to 1 uM after 24 hrs by flow cytometric analysis (reference value: 63%); type: functional; procedure, shortened: as §3
Jurkat [28] = experiment: Cell cycle arrest in human Jurkat T cells assessed as accumulation at S phase at 0.5 to 1 uM after 24 hrs by flow cytometric analysis (reference value: 20%); type: functional; procedure, shortened: as §3
Jurkat [29] = experiment: Cell cycle arrest in human Jurkat T cells assessed as accumulation at G2/M phase at 0.5 to 1 uM after 24 hrs by flow cytometric analysis; type: functional, cell-based; procedure, shortened: as §3
Jurkat [30] = experiment: Induction of apoptosis in human Jurkat T cells assessed as decrease in membrane potential at 0.5 to 2 uM after 24 hrs by JC-1 staining-based flow cytometric analysis; type: functional, cell-based
Jurkat [31] = experiment: Induction of apoptosis in human Jurkat T cells assessed as caspase 8 activation at 0.5 to 2 uM after 24 hrs by FAM-LETD-FMK staining-based flow cytometric analysis
Jurkat [32] = experiment: Induction of apoptosis in human Jurkat T cells assessed as increase in phosphatidylserine level at 2 uM after 24 hrs by flow cytometric analysis; type: functional, cell-based
Procedure, shortened: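 Jurkat T leukemia cells were exposed for 24 h. Aliquots of 2 × 10^4 cells were then stained with Guava Nexin Reagent, which contains Annexin V-PE for phosphatidylserine exposure and 7-AAD for membrane-permeable, necrotic cells. Staining ran 20 min at room temperature in the dark, followed by flow cytometry. Data are mean ± SEM of at least three independent experiments. Friedman test, Dunn's post test.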

Jurkat [33] = experiment: Induction of apoptosis in human Jurkat T cells assessed as increase in phosphatidylserine level at 0.25 to 1 uM after 24 hrs by flow cytometric analysis; type: functional, cell-based
Jurkat [34] = experiment: Induction of apoptosis in human Jurkat T cells assessed as increase in necrotic cells at 1 uM after 24 hrs by 7-AA staining-based flow cytometric analysis; type: functional, cell-based
Jurkat [35] = experiment: Growth inhibition in human Jurkat T cells assessed as suppression into cell cycle progression at 0.75 uM after 24 hrs by flow cytometric analysis; type: functional; conditions: read-out: GI; procedure, shortened: as §2
Jurkat [36] = experiment: Cell cycle arrest in human Jurkat T cells assessed as accumulation at G1 phase at 0.25 to 0.5 uM after 24 hrs by flow cytometric analysis (reference value: 56%); type: functional; procedure, shortened: as §3
Jurkat [37] = experiment: Cell cycle arrest in human Jurkat T cells assessed as accumulation at S phase at 0.25 to 0.5 uM after 24 hrs by flow cytometric analysis (reference value: 21%); type: functional; procedure, shortened: as §3
Jurkat [38] = experiment: Cell cycle arrest in human Jurkat T cells assessed as accumulation at G2/M phase at 0.25 to 0.5 uM after 24 hrs by flow cytometric analysis (reference value: 29%); type: functional; procedure, shortened: as §3
Jurkat [39] = experiment: Induction of apoptosis in human Jurkat T cells assessed as decrease in membrane potential at 0.25 to 0.75 uM after 24 hrs by JC-1 staining-based flow cytometric analysis; type: functional, cell-based
Jurkat [40] = experiment: Induction of apoptosis in human Jurkat T cells assessed as caspase 8 activation at 0.25 to 0.75 uM after 24 hrs by FAM-LETD-FMK staining-based flow cytometric analysis
Jurkat [41] = experiment: Induction of apoptosis in human Jurkat T cells assessed as increase in apoptotic cells at 0.75 uM after 24 hrs by 7-AA staining-based flow cytometric analysis relative to sulforaphane

Structure (SMILES)	Activity (Jurkat [1])	IC50 (Jurkat [1]) [nM]	Activity (Jurkat [2])	Activity (Jurkat [3]) [%]	Ratio IC50 (Jurkat [4])	Activity (Jurkat [5])	Activity (Jurkat [8]) [%]	Activity (Jurkat [9]) [%]	Activity (Jurkat [10]) [%]	Activity (Jurkat [11])	inhibition of growth at 1 µM (Jurkat [12]) [%]	Activity (Jurkat [19])	further results
O=C1c2ccc3c4c(ccc(c24)C(=O)N1CCN=C=S)C(=O)N(CCN=C=S)C3=O	Dose-dependent effect	890	Active	100	17	Dose-dependent effect	50.6	100	100	Dose-dependent effect	40	Dose-dependent effect	Activity (Jurkat [6]): Active; Activity (Jurkat [7]): Active; inhibition of growth at 1.5 µM (Jurkat [13]): 58%; inhibition of growth at 3 µM (Jurkat [14]): 94%; Activity (Jurkat [15]): 68%; Activity (Jurkat [16]): Active; Activity (Jurkat [17]): Active; Activity (Jurkat [18]): Active; Activity (Jurkat [20]): 66%
C[S+]([O-])CCCCN=C=S (stereo unspecified) [SULFORAPHANE]	–	15000	–	–	–	–	–	–	–	–	–	–	–
CN(C)CCN1C(=O)c2ccc3c4c(ccc(c24)C1=O)C(=O)N(CCN=C=S)C3=O	Dose-dependent effect	1910	Active	100	8	Dose-dependent effect	–	100	100	Dose-dependent effect	–	Dose-dependent effect	Activity (Jurkat [21]): Active; Activity (Jurkat [22]): Active; Activity (Jurkat [23]): 53%; inhibition of growth at 2 µM (Jurkat [24]; read-out: GI): 30%; inhibition of growth at 4 µM (Jurkat [25]): 40%; inhibition of growth at 8 µM (Jurkat [26]): 90%; Activity (Jurkat [27]): 68%; Activity (Jurkat [28]): 15%; Activity (Jurkat [29]): inactive; Activity (Jurkat [30]): Active; Activity (Jurkat [31]): 56%
CC[C@@]1(O)C(=O)OCc2c1cc1n(c2=O)Cc2cc3ccccc3nc2-1	–	–	–	–	–	–	–	–	–	–	–	–	Activity (Jurkat [32]): Active
O=C1c2ccc3c4c(ccc(c24)C(=O)N1CCCN=C=S)C(=O)N(CCCN=C=S)C3=O	Dose-dependent effect	430	Active	100	35	Dose-dependent effect	47.1	100	100	Dose-dependent effect	65	Dose-dependent effect	Activity (Jurkat [33]): Active; Activity (Jurkat [34]): Active; inhibition of growth at 0.75 µM (Jurkat [35]): 30%; growth inhibition (GI) (Jurkat [24]): Active; Activity (Jurkat [36]): 68%; Activity (Jurkat [37]): 13%; Activity (Jurkat [38]): 22%; Activity (Jurkat [39]): Active; Activity (Jurkat [40]): 68%; fold change (FC) (Jurkat [41]): 40
